Screening data deposited in PubChem BioAssay by several laboratories.
Hits are enriched below; roughly 1.5% of the tested compounds scored in any of these assays.
CHT PAM: allosteric activators of human choline transporter CHT. AID 488977. Q9GZV3. 310,000 compounds, 0.49% hits. CHT-expressing cells, membrane potential dye, choline EC20; active compounds read high; LV-AA mutant CHT in HEK293 cells. B-score at 10 µM;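 active = initial fluorescence not abnormally high and integrated response B-score, plate-corrected, over 3 SD above library mean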
VLA-4 inh: inhibition in a human VLA-4 binding assay. P13612. inhibition, % (about 7 µM as worked out from the volumes in the protocol). VLA-4 expressing cells, ligand binding flow cytometry. 330,000 compounds, 0.2% hits; in the data active = inhibition above about 50%
T cell modulator: T cell immune modulation candidate | 2C CD8+ T cell-vesicle binding, flow cytometry; active compounds read low | response (vesicle binding), % at 7 µM | 330,000 compounds, 0.068% hits;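 active = response, share of CD8 T cells binding vesicles, and their 90th percentile fluorescence all below set limits, cut at about 80% in these data, passing the limit was not always enough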;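 note: values below 100% mean blocked vesicle binding to the CD8+ T cells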
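Read-out – percent CD8+ FL2 mean versus row control · System – murine 2C transgenic CD8+ T lymphocytes · Times – 1.5 h cell–vesicle binding at 37 °C, then 20 min icy labelling · Control set – naked vesicles low, QL9 vesicles with vehicle high · Detection – cytometric PE anti-B7-1 and Alexa647 anti-CD8 signals after 1% paraformaldehyde fixation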
CHT inh: human CHT choline transport inhibition; Q9GZV3; CHT-expressing cells, membrane potential dye, choline response; active compounds read low; B-score at 10 µM; 310,000 compounds, 0.86% hits; AID 488975;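 active = B-score over 3 SD under the library average, and starting fluorescence ratio not unusually high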;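 note: choline stimulus applied at its EC90 after an EC20 pre-addition; B-score computed on integrated fluorescence ratio after choline addition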
CHT act confirm: human CHT activation, confirmatory screen; shares compounds with CHT PAM; CHT-expressing cells, membrane potential dye fluorescence (FDSS); % of choline EC20–EC90 response window; HEK293 expressing CHT LV-AA mutant; choline added at its EC20; activation, % at 10 µM; 2,500 compounds, 91% hits; AID 504833;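 active = primary screen active, with duplicate mean activation above negative control mean plus 3 SD, cut at about 11% in these data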
HEK293 MP dye: counter-screen for CHT activators: effect in parental HEK293 cells; shares compounds with CHT PAM; membrane potential dye fluorescence (FDSS); measured after EC20 choline addition; ratio readout change at 10 µM, hits read low; 2,500 compounds, 62% hits;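 active = duplicate-averaged ratio beyond 3 SD from buffer wells, up or down, though filed actives are nearly all decreases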
* = called active by the depositor; i = inactive; · = no result shown.

SMILES | CHT PAM | VLA-4 inh | T cell modulator | CHT inh | CHT act confirm | HEK293 MP dye
Cc1ccc(-c2cn(-c3ccc(OC(F)F)cc3)c3[n+]2CCCCC3)cc1 | i | 24 | 272 | i | 57* | i
Cc1cccc2nc(-c3cccnc3)c(Nc3ccccc3)n12 | 12* | -1 | 239 | i | 28* | -29*
NS(=O)(=O)c1ccc(CCNC(=O)COC(=O)Cc2c(F)cccc2Cl)cc1 | i | 17 | 572 | i | · | ·
CCOc1ccc(NC(=O)CN(C)C(=O)/C=C/c2ccco2)cc1OCC | · | 2 | 227 | · | · | ·
CCOC(=O)CSc1nnc(CNC(=O)c2ccc(S(=O)(=O)N3CCCC3)cc2)n1C | i | 13 | 563 | i | · | ·
Cc1cccc2c(=O)cc(C)n(CC(=O)N3CCCCC3)c12 | 7.6* | 4 | 104 | i | 62* | -70*
Nc1c(Cl)ncnc1N1CCCC1 | i | -53 | 503 | i | · | ·
Cc1sc2nc(CN3CCCC3)nc(N3CCN(S(=O)(=O)c4cccc(F)c4)CC3)c2c1C | · | 7 | 265 | · | · | ·
COc1ccc(CCn2c(=N)c(C(=O)NC3CCCCC3)cc3c(=O)n4ccccc4nc32)cc1 | i | 6 | 175 | i | 43* | -48*
COc1ccc(S(=O)(=O)N2c3ccccc3OCC2C)cc1 (centres undefined) | 7.1* | 17 | 324 | i | 32* | i
Cc1[nH]n(-c2ccccc2)c(=O)c1/C=N/NC(=O)c1cccc(F)c1 | i | 7 | 388 | i | · | ·
CC[N+](CC)(CC)C/C=C/CN1CCCCC1 | i | 14 | 223 | i | 40* | -43*
Cc1ccc(S(=O)(=O)N(C)C)cc1NC(=O)COC(=O)CNC(=O)c1cccs1 | i | 4 | 299 | i | · | ·
O=C(NC(=S)NNC(=O)c1ccc(Cl)cc1Cl)c1cccnc1 | i | 7 | 386 | i | · | ·
COCC1CCN(C(=O)c2ccc(OC)c(OC3CCN(C(C)C)CC3)c2)CC1 | i | -3 | 258 | i | · | ·
CCC(C)n1c(=N)c(C#N)cc2c(=O)n3cccc(C)c3nc21 (centres undefined) | 7* | 19 | 191 | i | 41* | -53*
Cc1cc(=S)n(-c2ccccc2)n1C | 7* | 1 | 325 | i | 8 | i
COc1ccc(NS(=O)(=O)c2cccc(-c3nnc4n3CCCCC4)c2)cc1 | i | 20 | 174 | i | 18* | i
COc1cc(C(=O)Nc2sc3c(c2C(=O)NCc2ccco2)CCCC3)cc(OC)c1OC | 7.6* | -4 | 231 | i | 8 | i
O=C(NC(=S)N1CCN(c2ccccc2)CC1)c1ccccc1 | i | 1 | 689 | i | · | ·
CC(C)(C)Nc1c2ccccc2nc2ccccc12 | i | -16 | 378 | i | 37* | -57*
NNC(=O)c1ccc(COCC(F)(F)F)cc1 | i | 3 | 351 | i | -6 | i
CCCOc1ccc(/C=C2/C(=O)ON=C2C)cc1OCC | i | 27 | 223 | i | · | ·
CCn1ncc(Cl)c1C(=O)NC(C)c1ccccc1 (centres undefined) | i | 10 | 355 | i | · | ·
CC(C)Cn1c(N)c(C(=O)COC(=O)/C=C/c2ccccc2)c(=O)n(C)c1=O | i | 4 | 412 | i | · | ·
SMILES | CHT PAM | VLA-4 inh | T cell modulator | CHT inh | CHT act confirm | HEK293 MP dye
Cc1cc(C)cc(-n2c(C)c3c(C)nnc(C)c3c2C)c1 | i | -6 | 444 | i | 43* | -28*
COc1ccc(CCN=C(N)Nc2nc(C)cc(C)n2)cc1 | 6.5* | 9 | 201 | i | 50* | -41*
COc1cc(OC)cc(C(=O)N[C@H](C(=O)Nc2ccc3c(c2)OCO3)C(C)C)c1 | i | 1 | 241 | i | · | ·
CCC1=C(OC(=O)N(CC)CC)N2C(=O)OC(=NCC3CC3)[C@]2(Cc2ccccc2)[C@H]2C1=CC[C@H]1C(=O)N(C)C(=O)[C@H]12 | 7.2* | 9 | 199 | i | 40* | i
COc1ccccc1NS(=O)(=O)c1cc(N2Cc3ccccc3C2=N)ccc1N1CCOCC1 | i | 0 | 246 | i | 37* | -45*
Cc1ccc2[nH]c(C(=O)N3CCN(C(c4ccccc4)c4ccccc4)CC3)cc2c1 | i | 4 | 486 | i | · | ·
COc1ccc(O)c(C(=O)c2cnn(C(=O)c3ccc(C)cc3)c2)c1 | · | 9 | 226 | · | · | ·
Clc1ccc2c(N3CCOCC3)ccnc2c1 | i | 3 | 256 | i | 50* | -50*
COc1cccc(C(=O)NC(C)c2cccc3ccccc23)c1OC (centres undefined) | i | 7 | 233 | i | · | ·
NS(=O)(=O)c1ccc(N/N=C/c2ccccc2Br)cc1 | i | 6 | 378 | i | · | ·
CCn1cc(C(=O)N[C@@H](CCSC)C(=O)NCCCN2CCOCC2)c(=O)c2cc3c(cc21)OCO3 | i | 27 | 263 | i | · | ·
N#Cc1cc2c(=O)n3ccccc3nc2n(Cc2cccnc2)c1=O | 6.9* | 13 | 427 | i | 48* | -44*
Cc1cc(=O)oc2c(C)c(OC(C)C(=O)NC(Cc3c[nH]c4ccc(O)cc34)C(=O)O)ccc12 (centres undefined) | i | 0 | 196 | i | · | ·
CC(=O)c1cc(CCC(=O)NC2CCCCCC2)oc1C | i | 1 | 376 | i | · | ·
COc1ccccc1/C=C\C(=O)NCC(=O)N/N=C(/C)c1cccc([N+](=O)[O-])c1 | i | -3 | 477 | i | · | ·
CC1(c2ccccc2Cl)NC(=O)N(CC(=O)N2c3ccccc3NC(=O)C2(C)C)C1=O (centres undefined) | · | -4 | i | · | · | ·
CCC(=O)N1CCN(c2ccnc3cc(Cl)ccc23)CC1 | 7.6* | 10 | 288 | i | 68* | -63*
C[n+]1ccccc1/C=C/c1ccccc1Cl | i | -1 | 163 | i | · | ·
Oc1ccccc1N=Nc1nc(-c2ccccc2)c(-c2ccccc2)[nH]1 | i | 90* | 273 | i | 0 | i
Cn1c(=O)c2c(nc(CN3CCOCC3)n2CCCc2ccccc2)n(C)c1=O | i | 47 | 154 | i | · | ·
COc1ccc(OC)c(S(=O)(=O)Nc2cc3c(cc2N2CCCC2)n(C)c(=O)c(=O)n3C)c1 | 7.2* | -107 | 332 | i | 53* | -60*
O=C(NC12CC3CC(CC(C3)C1)C2)c1c(Cl)cccc1Cl | i | 9 | 450 | i | · | ·
Cc1cccn2c(=O)c(C=O)c(Cl)nc12 | 6.6* | -31 | i | i | 42* | -31*
CC1(C)CC(NC(=O)COc2cc3oc(=O)c4c(c3cc2Cl)CCC4)CC(C)(C)N1 | i | 2 | 352 | i | · | ·
